In brackets after ≈: the same amount, converted by molar mass.
Legend:
Fusarium graminearum [1] = assay: Fungicidal activity against Fusarium graminearum assessed as mycelial growth inhibition in potato dextrose agar at 50 ug/mL at 24 +/- 0.5 degC; type: functional
Summary of the method: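 Single-concentration screen against G. zeae by mycelium growth rate test. Compound in acetone was mixed into PDA at 50 μg/mL, fungus cakes were placed on the plates and grown at 24 ± 0.5 °C, with an acetone blank and three replicates. Percent inhibition was recorded.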

[2] = system: Fusarium oxysporum f. sp. vasinfectum; assay: Fungicidal activity against Fusarium oxysporum f. sp. vasinfectum assessed as mycelial growth inhibition in potato dextrose agar at 24 +/- 0.5 degC; type: functional, organism-based
Summary of the method: (§1)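 Mycelium growth rate test. Compounds in acetone were mixed into PDA at 100, 50, 25, 12.5 and 6.25 μg/mL, fungus cakes were placed on the plates and grown at 24 ± 0.5 °C, with an acetone blank and three replicates. Inhibition rates were measured, and EC50 and EC90 were estimated by logit analysis.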

[3] = system: Colletotrichum orbiculare; assay: Fungicidal activity against Colletotrichum orbiculare assessed as mycelial growth inhibition in potato dextrose agar at 24 +/- 0.5 degC; type: functional, organism-based; summary of the method: as §1
Fusarium graminearum [4] = assay: Fungicidal activity against Fusarium graminearum assessed as mycelial growth inhibition in potato dextrose agar at 24 +/- 0.5 degC; type: functional, organism-based; summary of the method: as §1
Pythium aphanidermatum = assay: Fungicidal activity against Pythium aphanidermatum assessed as mycelial growth inhibition in potato dextrose agar at 24 +/- 0.5 degC; type: functional, organism-based; summary of the method: as §1
Rhizoctonia solani = assay: Fungicidal activity against Rhizoctonia solani assessed as mycelial growth inhibition in potato dextrose agar at 24 +/- 0.5 degC; type: functional, organism-based; summary of the method: as §1
Verticillium dahliae = assay: Fungicidal activity against Verticillium dahliae assessed as mycelial growth inhibition in potato dextrose agar at 24 +/- 0.5 degC; type: functional, organism-based; summary of the method: as §1
Botrytis cinerea = assay: Fungicidal activity against Botryotinia fuckeliana assessed as mycelial growth inhibition in potato dextrose agar at 24 +/- 0.5 degC; type: functional, organism-based; summary of the method: as §1

Work on `Cc1ccc(NC(=O)NS(=O)(=O)C2CCCCC2=O)c(C)c1` (stereo not drawn) yielded an inhibition at 50 µg/mL (Fusarium graminearum [1]) of 26.5%.
`CC(=O)c1ccc(NC(=O)NS(=O)(=O)C2CCCCCCCCCCC2=O)cc1` (stereo not drawn) was tested, and the inhibition at 50 µg/mL (Fusarium graminearum [1]) was 9.3%.
`COC(=O)Nc1nc2ccccc2[nH]1` [CARBENDAZIM] was tested, and the EC50 [2] was 0.54 µg/mL (≈ 2.82 µM), the EC90 [2] was 2.98 µg/mL (≈ 15.6 µM) and the EC50 [3] was 39.8 µg/mL (≈ 208 µM). The EC90 [3] was 200 µg/mL (≈ 1040 µM), the EC50 (Fusarium graminearum [4]) was 1.95 µg/mL (≈ 10.2 µM) and the EC90 (Fusarium graminearum [4]) was 4.46 µg/mL (≈ 23.3 µM). The EC50 (Pythium aphanidermatum) was 20.4 µg/mL (≈ 107 µM), the EC90 (Pythium aphanidermatum) was 75.9 µg/mL (≈ 397 µM) and the EC50 (Rhizoctonia solani) was 1.41 µg/mL (≈ 7.37 µM). It also gave an EC90 (Rhizoctonia solani) of 2.82 µg/mL (≈ 14.7 µM), an EC50 (Verticillium dahliae) of 18.2 µg/mL (≈ 95.2 µM) and an EC90 (Verticillium dahliae) of 93.3 µg/mL (≈ 488 µM).
`O=C(Nc1ccccc1Cl)NS(=O)(=O)C1CCCCCCCCCCC1=O` (stereo not drawn) showed an inhibition at 50 µg/mL (Fusarium graminearum [1]) of 49%.
`CC(C)c1cc(C(C)C)nc(NC(=O)NS(=O)(=O)C2CCCCCCCCCCC2=O)n1` (stereo not drawn) showed an inhibition at 50 µg/mL (Fusarium graminearum [1]) of 55.6%.
Molecule `O=C(Nc1cc(Cl)ccc1Cl)NS(=O)(=O)C1CCCCC1=O` (stereo not drawn) has an inhibition at 50 µg/mL (Fusarium graminearum [1]) of 26.5%.
Work on `Cc1ccc(NC(=O)NS(=O)(=O)C2CCCCCCCCCCC2=O)cc1C` (stereo not drawn) yielded an EC50 [2] of 24 µg/mL (≈ 58.8 µM), an EC90 [2] of 98 µg/mL (≈ 240 µM) and an EC50 (Botrytis cinerea) of 9.57 µg/mL (≈ 23.4 µM). For the same molecule, the EC90 (Botrytis cinerea) was 35.9 µg/mL (≈ 87.8 µM), the EC50 [3] was 30.4 µg/mL (≈ 74.5 µM) and the EC90 [3] was 105 µg/mL (≈ 256 µM). For the same molecule, the EC50 (Fusarium graminearum [4]) was 39 µg/mL (≈ 95.5 µM), the EC90 (Fusarium graminearum [4]) was 176 µg/mL (≈ 431 µM) and the inhibition at 50 µg/mL (Fusarium graminearum [1]) was 77.3%. It also gave an EC50 (Pythium aphanidermatum) of 33.5 µg/mL (≈ 82.1 µM), an EC90 (Pythium aphanidermatum) of 124 µg/mL (≈ 303 µM) and an EC50 (Rhizoctonia solani) of 112 µg/mL (≈ 274 µM). For the same molecule, the EC90 (Rhizoctonia solani) was 556 µg/mL (≈ 1360 µM), the EC50 (Verticillium dahliae) was 33.7 µg/mL (≈ 82.5 µM) and the EC90 (Verticillium dahliae) was 484 µg/mL (≈ 1180 µM).
Work on `COc1ccc(NC(=O)NS(=O)(=O)C2CCCCCCCCCCC2=O)cc1` (stereo not drawn) yielded an inhibition at 50 µg/mL (Fusarium graminearum [1]) of 18.1%.
For `COc1cc(Cl)nc(NC(=O)NS(=O)(=O)C2CCCCCCCCCCC2=O)n1` (stereo not drawn), the inhibition at 50 µg/mL (Fusarium graminearum [1]) was 34.5%.
`Cc1ccc(NC(=O)NS(=O)(=O)C2CCCCCCCCCCC2=O)cc1` (stereo not drawn) was tested, and the inhibition at 50 µg/mL (Fusarium graminearum [1]) was 34.5%.
In the case of `O=C(Nc1ccc(Cl)cc1)NS(=O)(=O)C1CCCCC1=O` (stereo not drawn), the inhibition at 50 µg/mL (Fusarium graminearum [1]) is reported as 18.1%.
`Cc1ccc(NC(=O)NS(=O)(=O)C2CCCCC2=O)cc1` (stereo not drawn) showed an inhibition at 50 µg/mL (Fusarium graminearum [1]) of 18.1%.
With `COc1cc(OC)nc(NC(=O)NS(=O)(=O)C2CCCCCC2=O)n1` (stereo not drawn) the inhibition at 50 µg/mL (Fusarium graminearum [1]) was 18.1%.
Work on `O=C(NC1CCCCCCCCCCC(=O)OCCC1)NS(=O)(=O)C1CCCCCCCCCCC1=O` (stereo not drawn) yielded an inhibition at 50 µg/mL (Fusarium graminearum [1]) of 26.1%.
For `CCc1cc(CC)nc(NC(=O)NS(=O)(=O)C2CCCCCCCCCCC2=O)n1` (stereo not drawn), the inhibition at 50 µg/mL (Fusarium graminearum [1]) was 55.6%.
Work on `CCCc1cc(CCC)nc(NC(=O)NS(=O)(=O)C2CCCCCCCCCCC2=O)n1` (stereo not drawn) yielded an inhibition at 50 µg/mL (Fusarium graminearum [1]) of 34.5%.
In the case of `O=C(Nc1cccc(Cl)c1)NS(=O)(=O)C1CCCCCCCCCCC1=O` (stereo not drawn), the inhibition at 50 µg/mL (Fusarium graminearum [1]) is reported as 42%.
For `O=C1CCCCCCCCCCC1S(=O)(=O)Nc1ccc(Cl)cc1` (stereo not drawn), the EC50 [2] was 24.6 µg/mL (≈ 66.1 µM), the EC90 [2] was 293 µg/mL (≈ 788 µM) and the EC50 (Botrytis cinerea) was 7.62 µg/mL (≈ 20.5 µM). The EC90 (Botrytis cinerea) was 39 µg/mL (≈ 105 µM), the EC50 [3] was 13.8 µg/mL (≈ 37 µM) and the EC90 [3] was 54.8 µg/mL (≈ 147 µM). It also gave an EC50 (Fusarium graminearum [4]) of 30 µg/mL (≈ 80.8 µM), an EC90 (Fusarium graminearum [4]) of 414 µg/mL (≈ 1110 µM) and an inhibition at 50 µg/mL (Fusarium graminearum [1]) of 72.6%. It also gave an EC50 (Pythium aphanidermatum) of 17.6 µg/mL (≈ 47.3 µM), an EC90 (Pythium aphanidermatum) of 59.6 µg/mL (≈ 160 µM) and an EC50 (Rhizoctonia solani) of 6.82 µg/mL (≈ 18.3 µM). For the same molecule, the EC90 (Rhizoctonia solani) was 57 µg/mL (≈ 153 µM), the EC50 (Verticillium dahliae) was 10.2 µg/mL (≈ 27.5 µM) and the EC90 (Verticillium dahliae) was 55.3 µg/mL (≈ 149 µM).
In the case of `O=C(Nc1cc(Cl)ccc1Cl)NS(=O)(=O)C1CCCCCCCCCCC1=O` (stereo not drawn), the EC50 [2] is reported as 19.5 µg/mL (≈ 43.5 µM), the EC90 [2] is reported as 53.8 µg/mL (≈ 120 µM) and the EC50 (Botrytis cinerea) is reported as 7.8 µg/mL (≈ 17.4 µM). It also gave an EC90 (Botrytis cinerea) of 33.8 µg/mL (≈ 75.1 µM), an EC50 [3] of 13.5 µg/mL (≈ 30.1 µM) and an EC90 [3] of 64.3 µg/mL (≈ 143 µM). The EC50 (Fusarium graminearum [4]) was 31.5 µg/mL (≈ 70 µM), the EC90 (Fusarium graminearum [4]) was 169 µg/mL (≈ 377 µM) and the inhibition at 50 µg/mL (Fusarium graminearum [1]) was 81.6%. For the same molecule, the EC50 (Pythium aphanidermatum) was 16.7 µg/mL (≈ 37.1 µM), the EC90 (Pythium aphanidermatum) was 49.9 µg/mL (≈ 111 µM) and the EC50 (Rhizoctonia solani) was 38.9 µg/mL (≈ 86.6 µM). It also gave an EC90 (Rhizoctonia solani) of 106 µg/mL (≈ 235 µM), an EC50 (Verticillium dahliae) of 22 µg/mL (≈ 49 µM) and an EC90 (Verticillium dahliae) of 142 µg/mL (≈ 316 µM).
For `O=C(Nc1ccc(F)cc1)NS(=O)(=O)C1CCCCCCCCCCC1=O` (stereo not drawn), the inhibition at 50 µg/mL (Fusarium graminearum [1]) was 18.1%.
With `Cc1ccnc(NC(=O)NS(=O)(=O)C2CCCCCCCCCCC2=O)n1` (stereo not drawn) the inhibition at 50 µg/mL (Fusarium graminearum [1]) was 18.1%.
`O=C(Nc1ccc(Cl)c(Cl)c1)NS(=O)(=O)C1CCCCC1=O` (stereo not drawn) gave an inhibition at 50 µg/mL (Fusarium graminearum [1]) of 18.1%.
Molecule `O=C(Nc1cc(Cl)ccc1Cl)NS(=O)(=O)C1CCCCCC1=O` (stereo not drawn) has an inhibition at 50 µg/mL (Fusarium graminearum [1]) of 18.1%.
`O=C(Nc1ccc(Cl)c(Cl)c1)NS(=O)(=O)C1CCCCCC1=O` (stereo not drawn) showed an inhibition at 50 µg/mL (Fusarium graminearum [1]) of 18.1%.
`CC12CC1(C)C(=O)N(c1cc(Cl)cc(Cl)c1)C2=O` (stereo not drawn) [PROCYMIDONE] gave an EC90 (Botrytis cinerea) of 5.75 µg/mL (≈ 20.2 µM).
Molecule `COc1cc(OC)nc(NC(=O)NS(=O)(=O)C2CCCCCCCCCCC2=O)n1` (stereo not drawn) has an inhibition at 50 µg/mL (Fusarium graminearum [1]) of 26.5%.
`O=C(Nc1ccc(Cl)cc1)NS(=O)(=O)C1CCCCCC1=O` (stereo not drawn) gave an inhibition at 50 µg/mL (Fusarium graminearum [1]) of 18.1%.
For `Cc1ccc(NC(=O)NS(=O)(=O)C2CCCCCC2=O)c(C)c1` (stereo not drawn), the inhibition at 50 µg/mL (Fusarium graminearum [1]) was 9.3%.
In the case of `O=C(Nc1cccc([N+](=O)[O-])c1)NS(=O)(=O)C1CCCCCCCCCCC1=O` (stereo not drawn), the inhibition at 50 µg/mL (Fusarium graminearum [1]) is reported as 18.1%.
In the case of `O=C(Nc1ccc(Cl)c(Cl)c1)NS(=O)(=O)C1CCCCCCCCCCC1=O` (stereo not drawn), the inhibition at 50 µg/mL (Fusarium graminearum [1]) is reported as 55.6%.
`Cc1cccc(NC(=O)NS(=O)(=O)C2CCCCCCCCCCC2=O)c1` (stereo not drawn) showed an inhibition at 50 µg/mL (Fusarium graminearum [1]) of 34.5%.
`Cc1cc(C)nc(NC(=O)NS(=O)(=O)C2CCCCCCCCCCC2=O)n1` (stereo not drawn) was tested, and the inhibition at 50 µg/mL (Fusarium graminearum [1]) was 18.1%.
With `Cc1ccc(NC(=O)NS(=O)(=O)C2CCCCCC2=O)cc1` (stereo not drawn) the inhibition at 50 µg/mL (Fusarium graminearum [1]) was 18.1%.
With `O=C(Nc1ccc(Cl)cc1)NS(=O)(=O)C1CCCCCCCCCCC1=O` (stereo not drawn) the inhibition at 50 µg/mL (Fusarium graminearum [1]) was 49%.
In the case of `COc1cc(OC)nc(NC(=O)NS(=O)(=O)C2CCCCC2=O)n1` (stereo not drawn), the inhibition at 50 µg/mL (Fusarium graminearum [1]) is reported as 18.1%.
